From PubChem BioAssay
Only some compounds are listed: those with a hit (about 3.1% of all), similar ones and a draw of the others.
E-selectin induc – E-selectin induction on HUVECs; HUVEC E-selectin immunofluorescence imaging; normalized: neutral wells 0, TNF-alpha wells 100; activation, % at 7.58 µM; 260,000 tested, 0.37% active;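 active = mean E-selectin-positive cell signal at least 10% of the positive control, reached in at least 60% of replicates, without over 20% cell loss; inconclusive = no rule given, readout overlaps actives, possibly toxicity-flagged; inactive = the rest, including those meeting only one limit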
Target sequence (P16581 whole entry, looked up): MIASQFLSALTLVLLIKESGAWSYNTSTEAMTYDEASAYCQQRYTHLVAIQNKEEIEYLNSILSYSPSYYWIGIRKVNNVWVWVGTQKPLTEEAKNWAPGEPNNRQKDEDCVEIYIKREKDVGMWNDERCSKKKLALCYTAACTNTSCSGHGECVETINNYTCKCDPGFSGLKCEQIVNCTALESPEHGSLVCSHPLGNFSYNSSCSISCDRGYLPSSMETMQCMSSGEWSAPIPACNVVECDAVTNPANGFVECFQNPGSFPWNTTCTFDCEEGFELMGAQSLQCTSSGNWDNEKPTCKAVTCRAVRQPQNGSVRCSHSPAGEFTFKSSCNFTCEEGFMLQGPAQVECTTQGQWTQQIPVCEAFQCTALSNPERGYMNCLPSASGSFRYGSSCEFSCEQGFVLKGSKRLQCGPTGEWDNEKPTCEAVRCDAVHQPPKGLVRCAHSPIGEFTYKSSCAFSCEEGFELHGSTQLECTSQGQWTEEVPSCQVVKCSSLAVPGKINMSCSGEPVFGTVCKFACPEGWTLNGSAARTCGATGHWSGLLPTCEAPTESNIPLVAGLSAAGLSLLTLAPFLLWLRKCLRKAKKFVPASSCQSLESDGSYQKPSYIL
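Assay system: HUVEC, human umbilical vein endothelial cells / Amount: 3,000 HUVEC/well / Controls: TNF-alpha positive control, DMSO neutral control / Compound dosing: single concentration / Medium: EGM-2 over gelatin coat / Evaluation: percent E-selectin-positive cells / Signal: immunofluorescence imaging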
Cneo AK release – causes C. neoformans cell lysis | adenylate kinase release luminescence, 4 h; normalised: neutral wells 0, clomiphene wells 100 | lysis activity, % at 15 µM | 360,000 tested, 0.2% active;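 active = mean lysis activity across replicates of at least 80%, whatever share of replicates individually reach that level; inactive = mean lysis activity below 80%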
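read-out = cell lysis signal | test system = log-phase Cryptococcus neoformans yeast cells | input = cells at 5 × 10^6 per mL | medium = fresh YPD growth medium | signal = luminescent adenylate kinase detection reagent | timing = 4 h at 37 °C static, read 1 h later | dosing = single dose | controls = Clomiphene as positive lysis control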
Ecoli rRNA inh – inhibits bacterial ribosomal RNA function over humanized ribosomes | E. coli WT GFP vs humanized-ribosome RFP mutants, fluorescence, 24 h; hits give low values; DMSO median 0, no signal -100 | GFP signal change (wild-type ribosome), % (test concentration not listed) | 350,000 tested, 1.6% active | AID 720706;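 active = significant combined selectivity score with lowered wild-type GFP, culture density cut under 30%, mutant RFP and density less affected; inactive = any of these conditions unmet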
miR122 inh – blocks miR-122 activity in Huh7 sensor cells; Huh7 miR-122 Renilla luciferase sensor, 48 h; neutral wells = 0, positive control = 100; 340,000 tested, 0.3% active; activation (reporter increase), % at 12.5 µM;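 active = mean replicate activation score at least 90 and every replicate individually at or above 90; inconclusive = only one of the two criteria met; inactive = neither criterion met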;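 note: higher luciferase means less miR-122 activity so hits act as miR-122 inhibitors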
DENV2 CPE rescue – protects cells from dengue virus 2 cytopathic effect; 350,000 tested, 1.7% active; DENV2-infected cells, cytopathic effect rescue, plate reader; CPE inhibition, % at 9.99 µM; in the data active = CPE inhibition above about 20%, passing the limit was not always enough; inconclusive = no clear call, values can overlap the other calls; tested in BHK-21 cells;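 note: 0% = median of neutral control wells and 100% = median of positive control wells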
Active calls of the source: *; ? = inconclusive; · = no result given; ! = a repeat was not active; [ ] = another dose, or the depositor's remark.

SMILES	E-selectin induc	Cneo AK release	Ecoli rRNA inh	miR122 inh	DENV2 CPE rescue
CN1CCN(C(=O)C[C@H]2CC[C@@H]3[C@H](COC[C@@H](O)CN3C(=O)Nc3ccc(Cl)cc3)O2)CC1	0.4	-3.5	-27.4*	1.2[16.7 µM]	-6.3
O=[N+]([O-])c1cccc(-c2csc(N/N=C/c3cccc(O)c3)n2)c1	·	·	-41.5*	-0.2	-4.8
COc1ccc2c3c([nH]c2c1)[C@H](CO)N(C(=O)Nc1ccc(F)cc1)CC31CN(C(=O)c2ccccc2F)C1	-0.3	·	3.4	·	7.8
N=c1ccn(CC(=O)c2ccc(-c3ccccc3)cc2)cc1	0.1	·	-41.1*	·	1.4
COc1ccc2c3c([nH]c2c1)[C@@H](CO)N(C(=O)Cc1ccccc1)CC31CCN(C(=O)Nc2ccccc2F)CC1	1.6	·	-2.3	·	-10.2
CCOc1cc(S(=O)(=O)NC2CCCCC2)ccc1F	·	-1.2	·	36.9	·
C[C@@H]1CN([C@H](C)CO)C(=O)CCCn2nncc2CO[C@@H]1CN(C)Cc1ccncc1	0.1	·	3.4	-1.8[16.7 µM]	·
COCCNC(=O)C[C@@H]1C=C[C@H](NS(=O)(=O)c2ccc(C)cc2)[C@H](CO)O1	-0.3	-1.0	2.0	·	-4.5
Cc1ccccc1NC(=O)c1ccc(NS(=O)(=O)c2cc(C(C)(C)C)cc(C)c2C)cc1	0.2	2.0	·	320.8*	·
COc1cccc(NC(=O)Cn2c(CCC(=O)O)ccc2-c2ccc(Cl)cc2)c1	·	·	-4.5	·	0.1
COc1ccc2c3c(n(C)c2c1)[C@@H](CO)N(C(=O)Nc1ccc(F)cc1)CC31CN(C(=O)c2ccccc2F)C1	0.6	·	5.8	·	-0.2
COc1ccc(CN(C)C[C@H]2Oc3c(NS(=O)(=O)c4ccc(C)cc4)cccc3C(=O)N([C@@H](C)CO)C[C@H]2C)cc1	0.0	·	-4.4	·	10.9
C[C@H](CO)N1C[C@H](C)[C@H](CN(C)Cc2ccc(Cl)c(Cl)c2)Oc2c(NC(=O)CCCCCC(=O)Nc3ccccc3N)cccc2C1=O	409.7*	·	-6.9	·	0.6
Cc1cc(CNC(=O)COc2cc(F)ccc2[N+](=O)[O-])c2ccccc2n1	-2.4	-3.0	-0.5	-4.1	2.0
C[C@H](CO)N1C[C@H](C)[C@H](CN(C)S(=O)(=O)c2ccc(F)cc2)Oc2cc(Br)ccc2S1(=O)=O	-0.1	-0.1	-3.8	-4.6[16.7 µM]	-0.9
Nc1ccc2c(c1)C(=O)c1ccc(Cl)cc1-2	1.1	-4.2	-5.0	·	5.0
CCOC(=O)COc1ccc(Br)cc1/C=C1\SC(N)=NC1=O	-0.1	-0.2	-22.1	53.6	37.5*
C[C@H](CO)N1C[C@H](C)[C@H](CN(C)S(=O)(=O)c2ccc(Cl)cc2)OCCCC[C@H](C)Oc2ccc(NC(=O)CCC(F)(F)F)cc2C1=O	-0.2	-1.9	-1.1	-7.3[16.7 µM]	?
COc1ccc(-c2nc3ccc(C)cn3c2Cc2ccsc2)cc1OC	0.0	1.9	-10.4	-2.2	3.4
COc1cc(C(=O)Nc2ccc3nc(N4CCOCC4)sc3c2)cc(OC)c1OC	·	-1.3	2.2	-3.2	0.1
Cc1cc(C)n2c(NC3CCCC3)c(-c3cccnc3)nc2n1	0.0	·	8.5	·	22.1*
O=S(=O)(Nc1cccc2ncccc12)c1cccs1	·	0.6	·	234.4*	·
CCCN(C)C[C@H]1OCCCC[C@H](C)Oc2ccc(NS(=O)(=O)c3cn(C)cn3)cc2C(=O)N([C@H](C)CO)C[C@H]1C	-0.1	·	2.2	4.7[16.7 µM]	·
C[C@@H]1CN([C@H](C)CO)C(=O)c2cc(NC(=O)Cc3ccccc3)ccc2O[C@@H](C)CCCCO[C@H]1CN(C)S(=O)(=O)c1ccc(Cl)cc1	0.2	1.0	5.7	-8.1[16.7 µM]	-16.1
C[C@@H]1CN([C@@H](C)CO)C(=O)c2cc(-c3ccccc3)cnc2O[C@@H]1CN(C)C(=O)Cc1ccccc1	0.0	·	-3.9	9.7[16.7 µM]	·
SMILES	E-selectin induc	Cneo AK release	Ecoli rRNA inh	miR122 inh	DENV2 CPE rescue
CNC[C@H]1Oc2ccc(NC(=O)NC(C)C)cc2C(=O)N([C@@H](C)CO)C[C@@H]1C	-4.4	1.9	1.7	-4.1[16.7 µM]	28.3*
C[C@@H]1CN([C@@H](C)CO)C(=O)c2cc(C#CC3CCCCC3)cnc2O[C@@H]1CN(C)S(=O)(=O)c1ccc(F)cc1	-0.2	-1.0	1.8	-4.2	4.5
Cc1nc2sc(C(c3ccco3)N3CCN(c4cccc(Cl)c4)CC3)c(O)n2n1 (stereo not drawn)	·	1.2	-38.9*	-7.7	·
O=C(c1ccc(Cl)c(S(=O)(=O)N2CCCCC2)c1)N1CCN(c2ccccc2)CC1	-0.1	-2.9	·	13.3	-2.0
CCN(CC)S(=O)(=O)c1cccc(-c2n[nH]c(=S)n2/N=C/c2ccc(OC(F)F)cc2)c1	·	·	-18.1*	·	-8.1
COc1cccc(S(=O)(=O)N(C)C[C@@H]2Oc3cc(C4=CCCC4)ccc3S(=O)(=O)N([C@H](C)CO)C[C@H]2C)c1	-0.2	1.5	3.4	11.0[16.7 µM]	55.1*
CC(=O)n1cc(CO)c2ccccc21	·	-1.5	2.2	4.8	35.5*
CO[C@@H]1CN(C)C(=O)c2cc(NC(=O)C3CC3)ccc2OC[C@H](C)N(CCC(F)(F)F)C[C@H]1C	-0.3	2.9	-4.5	·	-1.9
COc1ccc(NS(=O)(=O)c2ccc(-c3ccccn3)s2)cc1	1.6	18.3	·	8.5	-6.0
CC(C)C#Cc1ccc2c(c1)O[C@@H](CN(C)C)[C@H](C)CN([C@@H](C)CO)S2(=O)=O	0.0	6.7	-1.7	·	-1.7
CCOc1ccccc1C(=O)OCC(=O)NCCc1ccc(OC)cc1	-0.2	-1.3	-21.9*	-8.9	-9.8
COCC#Cc1ccc2c(c1)O[C@@H](CN(C)S(=O)(=O)c1ccc(C)cc1)[C@@H](C)CN([C@H](C)CO)S2(=O)=O	?	-0.4	-3.3	-12.6[16.7 µM]	-8.5
COc1ccccc1-c1ccc([C@H]2[C@@H](CO)N(C(C)=O)[C@@H]2CN(C)C(C)=O)cc1	0.3	·	-1.3	·	-0.2
O=S(=O)(NCC1CCCO1)c1ccc(-c2ccc(Cl)cc2)cc1 (stereo not drawn)	-0.1	·	-25.4*	·	1.1
COCC(=O)Nc1ccc2c(c1)C(=O)N(C)C[C@H](OC)[C@H](C)CN(C(=O)COC)[C@H](C)CO2	0.2	-5.4	2.3	0.6[16.7 µM]	23.9*
